The results in this text go back to ChEMBL document CHEMBL3351381, “Synthesis, structure-activity relationship studies, and antibacterial evaluation of 4-chromanones and chalcones, as well as olympicin A and derivatives” (J Med Chem, 2014).

Values after ≈ are worked out from the molar mass of the structure shown. Active and inactive are the calls of the source. A value given as a limit tells only on which side of the number the result lay.

In data set [1] the test system is Staphylococcus aureus. In words: Antimicrobial activity against methicillin-sensitive Staphylococcus aureus ATCC 29213 by microbroth dilution method. The format is functional. (In general: Broth dilution looks for growth in wells or tubes with falling amounts of substance.)
The subject of data set [2] is Pseudomonas aeruginosa. Kind of data set: Antimicrobial activity against Pseudomonas aeruginosa PAO1 at >200 ug/ml by microbroth dilution method. The format is functional.
Data set [3] is described as follows: Inhibition of purified recombinant Escherichia coli topoisomerase 1 assessed as relaxation of supercoiled plasmid DNA after 30 mins by electrophoretic analysis.
Data set [4] has as its system Escherichia coli. In words: Antimicrobial activity against Escherichia coli K-12 by microbroth dilution method. The format is functional.
The test system of data set [5] is Staphylococcus aureus. Kind of data set: Antimicrobial activity against methicillin-resistant Staphylococcus aureus NRS 70 by microbroth dilution method. The format is functional.
The target in data set [6] is DNA gyrase (Escherichia coli, UniProt P0AES4+P0AES6). Kind of data set: Inhibition of Escherichia coli DNA gyrase assessed as supercoiled plasmid DNA formation after 30 mins by electrophoretic analysis. The format is protein-complex assay.
In data set [7] the test system is Enterococcus faecalis. Kind of data set: Antimicrobial activity against Enterococcus faecalis ATCC 33186 by microbroth dilution method. The format is functional.
Data set [8] in a line: Inhibition of Escherichia coli topoisomerase 4 assessed as inhibition of decatenation of catenated kinetoplast DNA after 30 mins by electrophoretic analysis.
Data set [9] relates to Mycobacterium tuberculosis. In words: Antimicrobial activity against Mycobacterium tuberculosis H37Rv by microbroth dilution method. The format is functional.
In data set [10] the test system is Klebsiella pneumoniae. In words: Antimicrobial activity against Klebsiella pneumoniae ATCC 33495 at >200 ug/ml by microbroth dilution method. The format is functional.
For data set [11], the system named is Escherichia coli. Kind of data set: Antimicrobial activity against tolC-deficient Escherichia coli by microbroth dilution method. The format is functional.
Data set [12] in a line: Solubility of the compound in DMEM/FBS medium. The format is physicochemical. In a few lines:
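Solubility limit estimated from 2-fold serial dilutions in DMEM with 5% FBS kept overnight at 37 °C; highest concentration with no visible precipitate taken.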

In data set [13] the test system is Vero. Kind of data set: Cytotoxicity against african green monkey Vero cells assessed as reduction in cell viability by MTT assay. The format is cell-based. To be noted: Chlorocebus sabaeus. In a few lines:
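Vero kidney epithelial cells (ATCC CCL-81) in DMEM/10% FBS, trypsinized, seeded near 10% confluence, left overnight to adhere; medium swapped for DMEM/FBS with 2-fold serial compound dilutions.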
On the technique in general: Tetrazolium assays rely on reduction of a dye to a coloured formazan, in cell work by metabolically active cells.

Data set [14] is described as follows: Selectivity index, ratio of CC50 for african green monkey Vero cells to IC50 for methicillin-resistant Staphylococcus aureus NRS 70. The format is functional. In a few lines: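 Vero kidney epithelial cells were grown in DMEM/10% FBS, trypsinized, seeded at about 10% confluence and left overnight to adhere. They were then exposed to 2-fold serial compound dilutions in DMEM/FBS, and viability was read by MTT after overnight solubilization. SI = cytotoxic IC50 divided by MIC against MRSA.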

Data set [15] has as its system Staphylococcus aureus. In words: Disruption of membrane potential in Staphylococcus aureus Newman assessed as […] at 4 times MIC using DiOC2(3) probe by fluorescence assay. The format is functional. An outline of the steps: (§1)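 S. aureus Newman grown to OD600nm ≈ 0.3 in Mueller–Hinton II, stained with DiOC2(3) and run on flow cytometry; red/green fluorescence ratio gives membrane potential. CCCP positive control, vancomycin negative control.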

Data set [16] has as its system Staphylococcus aureus. Kind of data set: Disruption of membrane potential in Staphylococcus aureus Newman assessed as […] using DiOC2(3) probe by fluorescence assay. The format is functional. In a few lines:
as §1

The MIC is the smallest concentration in the dilution series that meets the test's criterion for growth inhibition. Usually IC50 stands for the point on the concentration scale where inhibition reaches its midpoint. As to `CCCCCCCCOc1cc(O)cc(O)c1C(=O)C(C)CC` (racemic), the minimum inhibitory concentration (MIC) in [1] is 1.56 µg/mL (≈ 4.84 µM); in [2], > 200 µg/mL; in data set [4] it was > 200 µg/mL; in [5], 1.56 µg/mL (≈ 4.84 µM); in [7], 0.78 µg/mL (≈ 2.42 µM); in [9], 100 µg/mL (≈ 310 µM). In addition, the minimum inhibitory concentration (MIC) in [10] and in data set [11] was > 200 µg/mL in each case. For the same compound, the figures for the IC50 in data set [3], in [6] and in [8] were > 500 µM, > 1000 µM and 30 µM, respectively.

Broadly, the solubility is how much of the substance goes into solution per volume. Take `CCCCCCCCCC1CC(=O)c2c(O)cc(O)cc2O1` (configuration not stated): the MIC in [1] was 100 µg/mL (≈ 326 µM); in [2], > 200 µg/mL; in data set [4], > 200 µg/mL; in data set [5] it was 3.13 µg/mL (≈ 10.2 µM); in data set [7], 100 µg/mL (≈ 326 µM); in data set [9], 100 µg/mL (≈ 326 µM). The MIC was > 200 µg/mL in data set [10] and 12.5 µg/mL (≈ 40.8 µM) in [11]. The solubility in data set [12] was > 200 µg/mL. Moreover, the 50% inhibitory concentration (IC50) in [13] is 8.6 µg/mL (≈ 28.1 µM). The “Selectivity Index” value in [14] turned out to be 2.8.

On to `CCCCCc1cc(OC(=O)c2c(O)cc(O)cc2CCCCC)cc(O)c1C(=O)O`, for which the half-inhibitory concentration (IC50) in [3] is 14 µM.

With `CCCCCCCC1CC(=O)c2c(O)cc(O)cc2O1` (configuration not stated), the minimum inhibitory concentration (MIC) is 12.5 µg/mL (≈ 44.9 µM) in data set [1]; > 200 µg/mL in [2]; > 200 µg/mL in data set [4]; 3.13 µg/mL (≈ 11.2 µM) in data set [5]; 200 µg/mL (≈ 719 µM) in data set [7]; 50 µg/mL (≈ 180 µM) in data set [9]. Also, the minimal inhibitory concentration (MIC) in data set [10] was > 200 µg/mL; in data set [11], 1.56 µg/mL (≈ 5.6 µM). In data set [12], this compound displayed a solubility of 150 µg/mL (≈ 539 µM). Moreover, the 50% inhibitory concentration (IC50) in data set [3] was > 500 µM; in data set [13], 33 µg/mL (≈ 119 µM); in data set [6] it was > 1000 µM; in [8], 120 µM. Further, the “Selectivity Index” value in data set [14] is given as 10.5.

For the compound `CC(C)=CCCC(C)CC1CC(=O)c2c(O)cc(O)cc2O1` (configuration not stated), the MIC in [2] is > 200 µg/mL; in [4], > 200 µg/mL; in [5] it was 3.13 µg/mL (≈ 10.3 µM); in [7], 6.25 µg/mL (≈ 20.5 µM); in [9], 200 µg/mL (≈ 657 µM); in data set [10], > 200 µg/mL. The same compound registered an MIC in data set [11] of 1.56 µg/mL (≈ 5.13 µM). For the same compound, the solubility in [12] is > 200 µg/mL. The concentration for half-maximal inhibition (IC50) in data set [13] was determined as 27 µg/mL (≈ 88.7 µM). For the same compound, the outcome in data set [15] was Active. Besides, the Activity result in data set [16] was “Dose-dependent effect”. Moreover, the “Selectivity Index” value in [14] is reported as 8.6.

Turning to `CC[C@H](C)C(=O)c1c(O)cc(O)cc1OC/C=C(\C)CCC=C(C)C` [OLYMPICIN A], the MIC in data set [2] was > 200 µg/mL; in [4] it was > 200 µg/mL; in data set [5], 1.56 µg/mL (≈ 4.5 µM); in data set [10] it was > 200 µg/mL. The concentration for half-maximal inhibition (IC50) is > 500 µM in [3] and 30 µM in [8]. The outcome in data set [15] was Active. Also, in [16], the Activity result is “Dose-dependent effect”.

`CCCCCCOc1ccccc1C1CC(=O)c2ccc(O)cc2O1` (configuration not stated): the MIC was 1.56 µg/mL (≈ 4.58 µM) in data set [1]; > 200 µg/mL in data set [2]; > 200 µg/mL in data set [4]; 1.56 µg/mL (≈ 4.58 µM) in [5]; 50 µg/mL (≈ 147 µM) in data set [7]; > 200 µg/mL in data set [9]. Besides, the MIC was > 200 µg/mL in data set [10] and 1.56 µg/mL (≈ 4.58 µM) in data set [11]. For the same compound, in [12], the solubility is > 200 µg/mL. The IC50 in data set [3] was > 500 µM; in data set [13] it was 24.5 µg/mL (≈ 72 µM); in data set [6], > 1000 µM; in data set [8], > 1000 µM. Further, in data set [14], the “Selectivity Index” value is 15.7.

As to `CCCCCCCCOc1ccccc1C1CC(=O)c2ccc(O)cc2O1` (configuration not stated), the minimum inhibitory concentration (MIC) in [1] is 12.5 µg/mL (≈ 33.9 µM); in data set [2], > 200 µg/mL; in data set [4], > 200 µg/mL; in data set [5] it was 3.13 µg/mL (≈ 8.49 µM); in [7], 1.56 µg/mL (≈ 4.23 µM); in [9] it was > 200 µg/mL. Besides, the MIC in data set [10] and in [11] was > 200 µg/mL each time. Besides, in [12], the solubility is > 200 µg/mL. Moreover, the IC50 is > 500 µM in [3], 17 µg/mL (≈ 46.1 µM) in [13], > 1000 µM in [6] and > 1000 µM in [8]. In addition, in data set [14], the “Selectivity Index” value came to 5.4.

As for `CCCCCCCCCC1C/C(=N\O)c2c(O)cc(O)cc2O1` (configuration not stated), the MIC was 12.5 µg/mL (≈ 38.9 µM) in data set [1]; > 200 µg/mL in data set [2]; > 200 µg/mL in data set [4]; 12.5 µg/mL (≈ 38.9 µM) in data set [5]; 6.25 µg/mL (≈ 19.4 µM) in [7]; 100 µg/mL (≈ 311 µM) in [9]. In addition, the MIC in data set [10] and in data set [11] was > 200 µg/mL throughout. The same compound yielded a solubility in data set [12] of 37.5 µg/mL (≈ 117 µM). For the same compound, in data set [13], the IC50 stood at 10.1 µg/mL (≈ 31.4 µM). In addition, the “Selectivity Index” value in data set [14] came to 0.8.

For `CC(C)=CCCC(C)CC1CC(=O)c2ccc(O)cc2O1` (configuration not stated), the minimum inhibitory concentration (MIC) in data set [1] is 6.25 µg/mL (≈ 21.7 µM); in data set [2] it was > 200 µg/mL; in [4] it was > 200 µg/mL; in data set [5] it was 3.13 µg/mL (≈ 10.9 µM); in [7], 12.5 µg/mL (≈ 43.3 µM); in data set [9], 200 µg/mL (≈ 694 µM). In addition, the MIC in data set [10] is > 200 µg/mL; in [11] it was 1.56 µg/mL (≈ 5.41 µM). Moreover, the solubility in data set [12] is > 200 µg/mL. For the same compound, the IC50 in [13] came to 28.8 µg/mL (≈ 99.9 µM). In addition, the “Selectivity Index” value in [14] is 9.2.
